# This is a sample that favours compounds with a hit; in the whole collection about 4.2% have one here.
# TMEM16A act: activates or potentiates the mouse TMEM16A chloride channel; Q8BHY3; B-score at 10 µM; 340,000 tested, 0.3% active; AID 623877; HEK293 TMEM16A/YFP-H148Q/I152L, iodide quench fluorescence; active compounds read low;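 active = fluorescence-ratio B-score plate-corrected deviation score at least 3 library SD below zero, with starting fluorescence score within 5 deviations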;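 note: channel opened by trigger with iodide after compound preincubation; score built on the fluorescence ratio of max minus min over baseline; more negative score means more quench and so TMEM16A activation or potentiation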
# TMEM16A inh: inhibitors of mouse TMEM16A calcium-activated chloride channel; Q8BHY3; HEK293 TMEM16A/YFP iodide influx fluorescence, ionomycin; normalized B-score (activity score, 25-100; higher = stronger inhibition) at 10 µM; 310,000 tested, 1.2% active; AID 588511;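 active = ratio plate-corrected score three or more library SD toward inhibition, starting fluorescence score within five deviations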;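 note: score derived from kinetic fluorescence span divided by baseline fluorescence per well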
# UPR CHOP act: apoptotic UPR (CHOP) activation | activation, % at 10 µM | AID 449763 | CHO-CHOP luciferase reporter, luminescence; percent of tunicamycin response over DMSO baseline | 330,000 tested, 0.34% active;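 active = at 10 µM dose, activation of 40% or more, normalized to positive control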;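 note: 100% = tunicamycin at 10 µg/mL and 0% = DMSO alone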
#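 assay system = CHO CHOP reporter cells | amount = 500 CHO-CHOP cells per well | buffer or medium = F12 with 10% FBS | incubation = 16-18 h cell attachment, then 6 h compound exposure, 37 °C | detection = luminescence read with Steady-Glo | read-out = percent activation relative to tunicamycin control | controls = tunicamycin high control, DMSO low control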
# UPR XBP1 act: activators of adaptive arm of unfolded protein response (XBP1); activation, % at 20 µM; AID 463104; CHO-XBP1 luciferase reporter, IRE1-XBP1 UPR activation, luminescence; percent of tunicamycin response, DMSO as zero; 330,000 tested, 0.33% active;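 active = versus positive control, 20 µM dose yields 30% or more activation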;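 note: 100% = tunicamycin at 10 µg/mL and 0% = DMSO only wells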
#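 Signal: luciferase luminescence; Assay system: CHO-XBP1 luciferase reporter cells; Amount: one thousand reporter cells per well; Dosing: 20 µM single concentration, DMSO 1%; Benchmarks: high control tunicamycin 10 µg/mL final, low control DMSO vehicle only; Schedule: 6 h compound exposure at 37 °C, 5% CO2; Evaluation: percent activation relative to tunicamycin reference.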
# CHOP inhibitor: blocks CHOP induction under ER stress; CHO-K1 CHOP-promoter luciferase, tunicamycin-induced, 15-18 h; inhibition, % at 10 µM; 220,000 tested, 3.8% active; AID 2732;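 active = compounds that reduced the stress-induced luciferase reporter signal by more than about 70% of percent inhibition, limit read from the data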;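 note: 0% = tunicamycin plus vehicle and 100% = wells without tunicamycin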
# Lipid droplet: modulators of hepatic lipid droplet formation. AML12 mouse hepatocytes, oleate lipid droplets, BODIPY imaging. inhibition, % at 6.5 µM. 240,000 tested, 0.4% active;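 active = lipid droplet intensity inhibited by at least 50%, with more than 500 cells counted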
#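 Material – mouse AML12 hepatocyte cell line, fixed after treatment · Compound dosing – one dose, 6.5 µM compound · Times – compound with oleate, overnight · Measured by – Image-based BODIPY and DAPI two-channel analysis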
# CHOP inh conf: confirmation of CHOP induction inhibitors | AID 504437 | CHO-CHOP promoter luciferase reporter, tunicamycin-induced, luminescence | inhibition, % at 10 µM | shares compounds with CHOP inhibitor | 2,100 tested, 45% active;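 active = mean of three repeat readings of reporter signal inhibition above a set limit, cut at about 70% in these data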;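 note: 0% = tunicamycin plus vehicle and 100% = wells lacking tunicamycin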
# CHOP UPR conf: apoptotic UPR (CHOP) activation, confirmed; 1,000 tested, 64% active; shares compounds with UPR CHOP act; AID 463112; activation, % at 10 µM; CHO-CHOP cells, CHOP-luciferase reporter luminescence; percent of tunicamycin response, DMSO as zero; in the data active = activation above about 33%;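 note: 0% = DMSO wells and 100% = tunicamycin 10 µg/mL wells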
# XBP1 UPR conf: adaptive UPR (XBP1) activation, confirmed. AID 485299. activation, % at 20 µM. shares compounds with UPR XBP1 act. CHO-XBP1 IRE1-XBP1 luciferase reporter, luminescence. 1,000 tested, 63% active;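 active = reporter signal at least 30% of the positive control's activation in two or more of four replicate wells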;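 note: plate controls were DMSO negative control for no effect and tunicamycin 10 µg/mL positive control for full effect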
# * marks the source's active call; other numbers are inactive results; i = inactive; / = no result given.
SMILES,TMEM16A act,TMEM16A inh,UPR CHOP act,UPR XBP1 act,CHOP inhibitor,Lipid droplet,CHOP inh conf,XBP1 UPR conf,others
CN1C(=O)C2(OCC(C)([N+](=O)[O-])CO2)c2ccccc21 (stereo not given),i,i,/,/,/,-1,/,/,
CCN(CC)c1ccc2cc(-c3nc4ccccc4[nH]3)c(=O)oc2c1,i,i,22,45*,100*,-6,41,21,
Fc1ccc(N2N=C(c3cccs3)CC2c2ccccc2)cc1 (stereo not given),i,i,2,1,23,6,/,/,
Cc1c(C)n(C)c2ccc(C(=O)NCCCN3CCCC3)cc12,i,i,-1,-2,/,-16,/,/,
O=C(NCc1ccco1)/C(=C/c1cccc(C(F)(F)F)c1)c1nc2ccccc2[nH]1,i,i,3,-1,96*,-2,34,/,
COc1cc(NC(=O)c2ccco2)c(C(=O)OCC(=O)c2c[nH]c3ccccc23)cc1OC,i,i,0,131*,107*,8,42,152*,
CC(C)C[C@H](N)c1nnc(SCC(=O)Nc2ccc(Br)cc2)o1,i,i,1,-4,/,-21,/,/,
CC(=O)Cn1c(N2CCC(Cc3ccccc3)CC2)nc2c1c(=O)[nH]c(=O)n2C,i,i,0,3,40,/,/,/,
COc1ccc(-c2nn(-c3ccccc3)cc2/C=N/N2C(=O)CSC2=S)cc1,i,i,22,39*,112*,13,77*,27*,
NC(=O)CC(NC(=O)Cc1cccc2ccccc12)c1ccc(NCCOc2ccccc2)c([N+](=O)[O-])c1 (stereo not given),i,i,2,48*,101*,7,112*,39*,
CCOc1ccc(-c2nnc(SCC(=O)Nc3ccc4c(c3)c3ccccc3n4CC)n2N)cc1,i,i,116*,216*,98*,/,39,191*,CHOP UPR conf=47*
CCOc1ccc(NC(=S)NC(=O)/C=C/c2ccc(OC)c(OC)c2)c([N+](=O)[O-])c1,i,i,61*,168*,81*,/,/,251*,CHOP UPR conf=49*
Cc1ccc(-c2nn(CC(=O)NCc3cc(-c4nn(C)c(=O)c5ccccc45)ccc3C)c(=O)c3ccccc23)cc1,-7.8*,i,12,81*,106*,-1,93*,61*,
Cc1cccc(OCc2n(CC(=O)OC3CC(C)CCC3C(C)C)c3ccccc3[n+]2C)c1 (stereo not given),-6.2*,100*,12,32*,109*,12,78*,29,
O=[N+]([O-])c1ccc(-c2nn(-c3ccccc3)cc2/C=N/n2c(-c3cccs3)n[nH]c2=S)cc1,i,i,14,41*,102*,-20,101*,29,
Cc1noc(C)c1COC(=O)c1ccc(F)c(S(=O)(=O)N2CCCCC2)c1,i,i,-2,1,27,-6,/,/,
C=CCn1c(O)c(C2=c3ccccc3=NC2=O)sc1=Nc1ccc(O)cc1,i,i,0,34*,104*,-40,38,32*,
COc1ccc(C2CC(=O)Oc3c2c(=O)n(C)c2ccccc32)c(OC)c1OC (stereo not given),i,i,-1,-2,11,0,/,/,
O=C(NC1CCCCC1c1ccccc1)c1ccccc1 (stereo not given),i,/,/,/,/,/,/,/,
COc1ccc(-c2[nH]c(-c3ccc(Cl)cc3)nc2SCC(=O)Nc2nccs2)cc1,i,i,1,46*,98*,-3,33,12,
O=C(COc1ccc(/C=N/NC(=O)c2cc3ccccc3o2)cc1Cl)Nc1ccccc1,i,i,51*,7,108*,3,46,/,CHOP UPR conf=-3
Cc1cc(NC(=O)CSc2ccc(-c3nc4cc(C)c(C)cc4[nH]3)cn2)no1,i,i,4,58*,104*,/,15,31*,
N=c1n(CC(=O)c2ccc([N+](=O)[O-])cc2)c2ccccc2n1Cc1ccc(Cl)cc1,i,i,35,165*,105*,-20,122*,59*,
Cc1ccc2nsnc2c1NC(=O)c1ccc(-c2cc(Cl)ccc2Cl)o1,i,i,34,96*,101*,/,62,104*,
C=CCc1cccc(/C=N/NC(=O)CNc2cccc3ccccc23)c1O,i,i,2,4,41,9,/,/,
SMILES,TMEM16A act,TMEM16A inh,UPR CHOP act,UPR XBP1 act,CHOP inhibitor,Lipid droplet,CHOP inh conf,XBP1 UPR conf,others
O=C(COC(=O)c1ccc2ccccc2n1)NC1CCCCC1,i,/,-1,-1,/,/,/,/,
CC(C)CCNC(=O)NC(=O)COC(=O)CNC(=O)C1CCCCC1,i,i,-2,-2,-2,-12,/,/,
COc1ccc(OC)c2sc(NC(=O)c3ccc(Cl)s3)nc12,i,i,4,97*,103*,/,86*,26,
COCCn1cnc2c(c1=O)c1nc3ccccc3nc1n2/N=C/c1ccco1,i,i,3,-2,0,23,/,/,
COc1ccccc1Nc1nnc(SCC(=O)NC(=O)Nc2ccc3c(c2)OCCO3)s1,i,i,-1,52*,104*,-6,18,49*,
O=C1C=CC(=O)C(C2=C3C(=O)N(CCc4ccccc4)CC(=O)N3CCC2)=C1,/,i,131*,-3,105*,20,-230,/,CHOP UPR conf=49*
COc1ccc(C2=CC(=O)N(Nc3ccccc3)C2=O)cc1,/,i,48*,-4,101*,4,-20,/,CHOP UPR conf=149*
COCC(=O)n1nc(-c2ccccc2)nc1NCc1ccccc1,i,/,2,0,27,2,/,/,
O=C(Cn1ncc(Cl)c(Cl)c1=O)N1CCN(S(=O)(=O)c2ccc3ccccc3c2)CC1,i,i,94*,-5,99*,-4,-25,/,CHOP UPR conf=25
O=C(Nc1ccccc1N1CCOCC1)C1CCN(S(=O)(=O)c2ccccc2F)CC1,i,i,1,-4,16,-16,/,/,
Cc1noc(NC(=O)c2c(-c3c(Cl)cccc3Cl)noc2C)c1[N+](=O)[O-],i,i,1,-1,11,21,/,/,

# Screening data (PubChem BioAssay)
